The record followed here is ChEMBL document CHEMBL1649308, “Affinity of the new cephalosporin CXA-101 to penicillin-binding proteins of Pseudomonas aeruginosa” (Antimicrob Agents Chemother, 2010).

The subject of test [1] is Pseudomonas aeruginosa. Kind of test: Antimicrobial activity against Pseudomonas aeruginosa PAO1 by broth microdilution method. It is filed as functional. In a few lines: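 MICs against strain PAO1 by standard CLSI broth microdilution (M100-S18).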
(In broth dilution the organism is exposed to a series of concentrations in liquid medium.)

Test [2] deals with Pseudomonas aeruginosa. Kind of test: Bactericidal activity against Pseudomonas aeruginosa PAO1 assessed as reduction in viable bacterial count at MIC after 8 hrs by time-kill analysis. It is filed as functional. In short, it runs like this: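 Overnight MHB cultures were diluted 1/100 and grown at 37°C, 180 rpm to OD600 0.2. Flasks of MHB with 0, 0.5×, 1×, 2× or 4× MIC were inoculated to OD600 0.01 (ca. 10^7 CFU/ml). Viable counts were followed over 8 h by plating serial dilutions on MH agar, with OD600 also read. Values are the mean ± SD of triplicate runs.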

Test [3] deals with Pseudomonas aeruginosa. Kind of test: Induction of ampC mRNA expression in Pseudomonas aeruginosa PAO1 at 0.25 X MIC relative to untreated control. It is filed as functional. In a few lines: (§1)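 Cells were exposed for 3 h to subinhibitory drug (1/2 or 1/4 MIC), alongside untreated cells. RNA was taken from log-phase LB cultures and DNase-treated (2 U, 30 min, 37°C). ampC mRNA was measured by real-time RT-PCR and normalized to rpsL. Values are the mean relative expression from at least three independent duplicate experiments.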

Test [4] has as its system Pseudomonas aeruginosa. Kind of test: Induction of ampC mRNA expression in Pseudomonas aeruginosa PAO1 at 0.5 X MIC relative to untreated control. It is filed as functional. In short, it runs like this: as §1
A short description of test [5]: Inhibition of Pseudomonas aeruginosa PAO1 PBP1b by SDS-PAGE. In a few lines:
(§2)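 Membranes were prepared from late-log (OD600 1) LB cultures by sonication and two rounds of 150,000 × g ultracentrifugation in 20 mM KH2PO4-140 mM NaCl, pH 7.5. Membranes were preincubated 30 min at 37°C with drug (0.0156–2 μg/ml), then labeled with 25 μM Bocillin FL. Samples were run on SDS-PAGE and read by fluorescence (ex 488/em 530 nm). IC50 values come from triplicate experiments.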

Test [6] in a line: Inhibition of Pseudomonas aeruginosa PAO1 PBP1c by SDS-PAGE. In short, it runs like this:
as §2

A short description of test [7]: Inhibition of Pseudomonas aeruginosa PAO1 PBP2 by SDS-PAGE. In a few lines:
as §2

Test [8] in a line: Inhibition of Pseudomonas aeruginosa PAO1 PBP3 by SDS-PAGE. In short, it runs like this:
as §2

Test [9] can be described thus: Inhibition of Pseudomonas aeruginosa PAO1 PBP4 by SDS-PAGE. In a few lines: as §2
Test [10] can be described thus: Inhibition of Pseudomonas aeruginosa PAO1 PBP5/6 by SDS-PAGE. In a few lines: as §2
Test [11] has as its system Pseudomonas aeruginosa. Kind of test: Antimicrobial activity against Pseudomonas aeruginosa PAO1 assessed as appearance of long filaments at 0.5 X MIC after 2 hrs by Live/dead cell viability assay. It is filed as functional, organism-based.
The subject of test [12] is Pseudomonas aeruginosa. Kind of test: Antimicrobial activity against Pseudomonas aeruginosa PAO1 at 4 X MIC after 8 hrs by Live/dead cell viability assay. It is filed as functional, organism-based.
Test [13] relates to Pseudomonas aeruginosa. Kind of test: Bactericidal activity against Pseudomonas aeruginosa PAO1 assessed as reduction in viable bacterial count at 2 X MIC after 8 hrs by time-kill analysis. It is filed as functional. In a few lines:
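PAO1 grown overnight in Mueller-Hinton broth, diluted 1/100 and grown at 37°C, 180 rpm to mid-log phase (OD600 0.2). Then inoculated into MHB with 0, 0.5×, 1×, 2× or 4× MIC to an initial OD600 of 0.01 (ca. 10^7 CFU/ml). Viable counts taken by plating serial dilutions on MH agar over 8 h. Triplicate experiments, mean ± SD.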

In test [14] the test system is Pseudomonas aeruginosa. Kind of test: Induction of ampC mRNA expression in Pseudomonas aeruginosa PAO1 at 50 ug/ml relative to untreated control. It is filed as functional. In short, it runs like this: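 The inducer was given at 50 μg/ml for 3 h, with an untreated comparison. RNA from log-phase LB cultures was DNase-treated, and ampC expression was quantified by real-time RT-PCR normalized to rpsL. Values are the mean of at least three independent duplicate experiments.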

≈ marks a conversion by molar mass, not a printed value. Calls of active or inactive are those of the source. Bounds are passed on as bounds.

Usually MIC stands for the smallest concentration in the dilution series that meets the test's criterion for growth inhibition. One may read the IC50 as the concentration that inhibits the measured activity by half. A high value points to lower potency. In the test with Pseudomonas aeruginosa [1], `Cn1c(N)c(NC(=O)NCCN)c[n+]1CC1=C(C(=O)O)N2C(=O)[C@@H](NC(=O)/C(=N\OC(C)(C)C(=O)[O-])c3nsc(N)n3)[C@H]2SC1` [CEFTOLOZANE] came in with an MIC of 0.5 µg/mL (≈ 0.75 µM). The results for the “fold change (FC)” value with Pseudomonas aeruginosa [2], with Pseudomonas aeruginosa [3] and with Pseudomonas aeruginosa [4] were >3, 1.6 and 1.3, respectively. For the same compound, the IC50 is 0.07 µg/mL (≈ 0.105 µM) in [5]; 0.64 µg/mL (≈ 0.96 µM) in [6]; 1.36 µg/mL (≈ 2.04 µM) in test [7]; 0.02 µg/mL (≈ 0.03 µM) in [8]; 0.29 µg/mL (≈ 0.435 µM) in test [9]; > 2 µg/mL in test [10]. Also, the outcome with Pseudomonas aeruginosa [11] and with Pseudomonas aeruginosa [12] was Active.

Compound `CC(C)(O/N=C(\C(=O)N[C@@H]1C(=O)N2C(C(=O)[O-])=C(C[n+]3ccccc3)CS[C@H]12)c1csc(N)n1)C(=O)O` [CEFTAZIDIME] came in with a minimum inhibitory concentration (MIC) with Pseudomonas aeruginosa [1] of 1 µg/mL (≈ 1.83 µM). The Activity in the test with Pseudomonas aeruginosa [13] is given as >3. For the same compound, the “fold change (FC)” value in the test on Pseudomonas aeruginosa [3] and in the test on Pseudomonas aeruginosa [4] was 1.2 throughout. Besides, the IC50 is 0.12 µg/mL (≈ 0.22 µM) in test [5]; > 2 µg/mL in [6]; > 2 µg/mL in test [7]; 0.04 µg/mL (≈ 0.0732 µM) in [8]; 1.23 µg/mL (≈ 2.25 µM) in [9]; > 2 µg/mL in test [10]. Moreover, the result in the test with Pseudomonas aeruginosa [11] and in the test with Pseudomonas aeruginosa [12] was Active.

Regarding `CO[C@@]1(NC(=O)Cc2cccs2)C(=O)N2C(C(=O)O)=C(COC(N)=O)CS[C@@H]21` [CEFOXITIN], the “fold change (FC)” value in the test on Pseudomonas aeruginosa [14] was 50.

As to `C[C@@H](O)[C@H]1C(=O)N2C(C(=O)O)=C(SCCNC=N)C[C@H]12` [IMIPENEM ANHYDROUS], the minimal inhibitory concentration (MIC) in the test with Pseudomonas aeruginosa [1] is 1 µg/mL (≈ 3.34 µM). In addition, the results for the “fold change (FC)” value in the test on Pseudomonas aeruginosa [3] and with Pseudomonas aeruginosa [4] were 193.2 and 269.5, respectively. The IC50 stood at 0.13 µg/mL (≈ 0.434 µM) in [5]; 0.08 µg/mL (≈ 0.267 µM) in test [6]; 0.08 µg/mL (≈ 0.267 µM) in test [7]; 0.12 µg/mL (≈ 0.401 µM) in test [8]; 0.02 µg/mL (≈ 0.0668 µM) in [9]; 0.2 µg/mL (≈ 0.668 µM) in test [10]. In addition, the outcome in the test with Pseudomonas aeruginosa [11] and with Pseudomonas aeruginosa [12] was Active.
